Screens (PubChem)
In the library only some 4.5% were active in any assay of this set; here they are far more common.
OX1R antag-1 – human HCRTR1 antagonism; CHO/OX1R cells, Fluo-8 calcium fluorescence, orexin A; inhibition, % at 5 µM; O43613; 0.43% of 330,000 active;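 active = inhibition above its plate's threshold, mean inhibition of all tested compounds on the plate plus 3 SD, cut at about 37% in these data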
Target sequence (O43613 whole entry, looked up): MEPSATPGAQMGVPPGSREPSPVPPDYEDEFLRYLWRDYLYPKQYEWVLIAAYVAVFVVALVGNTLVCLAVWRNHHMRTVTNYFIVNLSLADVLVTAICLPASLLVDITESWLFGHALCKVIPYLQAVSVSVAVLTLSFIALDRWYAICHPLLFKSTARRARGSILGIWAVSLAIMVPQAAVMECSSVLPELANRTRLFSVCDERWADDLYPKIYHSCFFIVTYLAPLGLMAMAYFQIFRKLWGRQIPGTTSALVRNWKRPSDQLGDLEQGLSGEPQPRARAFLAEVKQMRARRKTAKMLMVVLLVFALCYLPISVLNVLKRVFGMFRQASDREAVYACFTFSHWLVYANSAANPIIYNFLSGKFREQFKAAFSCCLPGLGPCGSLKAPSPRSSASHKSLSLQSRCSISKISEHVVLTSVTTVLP
OX1R antag-2 – OX1R (human) antagonism; O43613; OX1R-expressing cells, FRET antagonist read-out; inhibition, % at 6.6 µM; 1.8% of 330,000 active; AID 485270; in the data active = inhibition mostly above about 38%, no sharp cut-off; inactive = mostly below about 40%
TAAR1 agonist – human TAAR1 agonism | Q96RJ0 | CHO RD-HGA16 TAAR1, Fluo-8 calcium fluorescence; vehicle wells 0%, saturating PEA agonist 100% | 0.99% of 360,000 active | activation, % at 3 µM;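 active = activation above the mean activation of all test compounds in the run plus 3 SD, cut at about 38% in these data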
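Assay system: CHO-derived RD-HGA16 cells with stable Gα16 and human TAAR1; timing: 17-24 h seeding, 75 min 37 °C dye, 30 min RT; read-out: % activation from peak over basal fluorescence ratio, DMSO-to-PEA scaled; measured by: kinetic Fluo-8 calcium fluorescence; benchmarks: low control DMSO, high control PEA (EC100); doses: 3 µM single concentration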
CHO parental Ca – signal in parental CHO cells, OX1R antagonist counter-screen; parental CHO-K1, ATP-induced calcium, Fluo-8 fluorescence; inhibition, % at 5.6 µM; 0.63% of 330,000 active;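 active = inhibition above that plate's mean sample inhibition plus 3 SD, cut at about 26% in these data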
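test system = CHO parental line | reagent = ATP stimulus | measured by = intracellular calcium via Fluo-8 no-wash fluorescent dye | control set = ATP and no-ATP DMSO wells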
GPR7 antag – blocks human GPR7 receptor signaling. P48145. GPR7-expressing cells, fluorescence antagonist assay. inhibition, % at 4.4 µM. 1.1% of 290,000 active; in the data active = inhibition above about 16%, passing the limit was not always enough;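 also: cells stimulated with the agonist NPW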
TAAR1 antag – antagonists of human TAAR1; CHO RD-HGA16 TAAR1, Fluo-8 calcium fluorescence, antagonist; inhibition, % at 3 µM; 1.5% of 360,000 active;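 active = inhibition above a per-plate cutoff, the mean inhibition of test compounds on that plate plus 3 SD, cut at about 49% in these data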
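Material: CHO RD-HGA16 cells bearing hTAAR1; compound dosing: one-point dosing, 3 µM nominal final; schedule: dye loading 75 min at 37 °C, then 30 min room temperature; measured by: calcium fluorescence with Fluo-8; control set: vehicle and agonist controls; replication: n of 1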
A number is an active result; . = inactive; / = no result shown.

SMILES	OX1R antag-1	OX1R antag-2	TAAR1 agonist	CHO parental Ca	GPR7 antag	TAAR1 antag
CCc1ccc(NC(=O)COc2cccc(-n3cnnn3)c2)cc1	.	.	.	.	.	.
CCOC(=O)CN1C(=O)S/C(=C/c2ccc3c(c2)n(C)c(=O)n3C)C1=O	.	.	.	.	.	.
CCOc1cc(C(=S)N2CCCC2)ccc1OCC(=O)Nc1c(C)cc(C)cc1C	.	66	.	.	.	.
COc1ccc(CNC(=O)c2oc3ccc(S(=O)(=O)N4CCOCC4)cc3c2C)cc1	.	.	.	.	.	51
COC(=O)c1c(-c2ccc(OC)cc2)c2c(c3c4cc(OC)ccc4n(S(=O)(=O)c4ccc(C)cc4)c13)C(=O)N(C)C2	/	/	.	/	/	.
CCCn1nnc(NC(=O)c2ccc([N+](=O)[O-])cc2Cl)n1	.	63	.	.	.	.
CN(c1ccccc1)S(=O)(=O)c1cccc(NC(=O)CCNC(=O)c2ccccc2)c1	.	.	.	.	/	54
CC(=O)Nc1ccc(S(=O)(=O)NCCC(=O)NCc2ccco2)cc1	/	/	.	/	/	.
COc1cc(OC)cc(-c2c(Sc3ccccc3)c3cc(-c4ccc(OC)c(F)c4)ccc3n2C)c1	/	/	.	/	/	.
NC(CO)c1csc(NC(=O)Nc2cccc(Cl)c2)n1 (stereo unspecified)	/	/	.	/	/	.
O=C(NCC1CC1)c1cc(-c2ccccc2)nn1CC1CC(c2cccc([N+](=O)[O-])c2)=NO1 (stereo unspecified)	.	.	.	.	/	.
c1ccc(NCc2nc3ccccc3n2CCOc2ccccc2)cc1	.	68	.	.	.	.
Cn1c(=O)c(C(=O)COC(=O)c2cc(C3CC3)nc3ccccc23)c(N)n(Cc2ccccc2)c1=O	.	.	.	.	.	.
O=C(NNC(=O)c1cc2cc(Br)ccc2oc1=O)c1ccc(O)cc1	.	.	38.1	.	.	.
COc1ccc(Oc2c(Cl)cnn(-c3ccc(Cl)c(Cl)c3)c2=O)cc1	.	.	.	52	.	.
COc1ccc(C(=O)Nc2ccccc2C(=O)NCc2ccco2)cc1OC	.	.	.	.	.	54
O=C1c2ccccc2S(=O)(=O)c2cc(C(=O)N3CCC(O)CC3)ccc21	.	75	.	.	/	.
CN(CC(=O)Nc1ccc(F)cc1)C(=O)c1ccc(OCc2cn3ccccc3n2)cc1	.	.	.	.	/	.
O=[N+]([O-])c1ccc(-c2cnc(NO)nc2)cc1	.	.	.	.	.	.
COc1ccc(CCNC(=O)c2ccc(CS(=O)(=O)c3ccc(Cl)cc3)o2)cc1OC	.	.	.	.	.	.
c1ccc(OCCOCCN2CCOCC2)cc1	.	.	.	.	.	.
O=S(=O)(c1ccc(N2CCN(c3ccc(F)cc3)CC2)cc1)N1CCCC1	.	.	.	.	.	.
COc1ccc(N)c2c1C(=O)c1ccccc1C2=O	.	70	.	.	.	.
CC(=O)Nc1cccc(NC(=O)CSc2nnc3ccc(-c4ccncc4)nn23)c1	.	67	.	.	/	.
c1ccc(-c2nc(NCc3cccnc3)c3ccccc3n2)cc1	.	49	/	.	.	/
SMILES	OX1R antag-1	OX1R antag-2	TAAR1 agonist	CHO parental Ca	GPR7 antag	TAAR1 antag
c1ccc(CN2CCC3CC2c2cc(N4CCCCC4)ccc23)cc1 (stereo unspecified)	/	/	.	/	/	.
C=C(C)COc1ccc(-c2[nH]ncc2-c2ccc(OC)c(OC)c2)c(O)c1	.	.	.	.	.	50
O=C(NCc1cccnc1)/C(=C\c1ccc(-c2ccc(Br)cc2)o1)S(=O)(=O)c1ccccc1	.	.	.	.	23	.
CC(=O)Nc1ccc(S(=O)(=O)N2CCN(CC(=O)N3CCOCC3)CC2)cc1	.	.	.	.	20	.
CC(=O)c1ccc(S(=O)(=O)NC2CCSc3ccccc32)cc1 (stereo unspecified)	.	.	.	.	.	.
COc1cccc(C(=O)N[C@H](C(=O)N2CCC[C@H]2C(=O)NC2CCCC2)c2ccccc2)c1	/	/	.	/	/	.
CC(C)n1c(NCCc2ccccc2)nc2c1c(=O)n(C)c(=O)n2C	.	.	.	39	.	.
c1ccc(COCCc2cn(Cc3ccccc3)c3ccccc23)cc1	/	/	.	/	/	.
O=C(NCC(c1cccs1)N1CCOCC1)c1cc(-c2ccc(F)cc2)nc2ccccc12 (stereo unspecified)	.	.	.	.	20	.
CCN1/C(=C/c2ccc3cc(C)ccc3[n+]2CC)Sc2ccccc21	86.4	103.0	.	88.6	43.6	55.8
Cc1csc2ncnc(N3CCN(S(=O)(=O)c4cccc(C(F)(F)F)c4)CC3)c12	.	56.4	.	58.7	.	.
COC(=O)CC#C[C@H](C)[C@@H](NS(C)(=O)=O)C1CCCCC1	/	/	.	/	/	.
CC(C)(C)c1ccc(-c2cc(NC(=O)Cc3c[nH]c4ccccc34)ccc2Nc2cccnc2)cc1	/	/	.	/	/	.
Cc1ccccc1C(=O)Oc1ccc2ccc(O)cc2c1	.	.	.	65.9	.	.
COc1ccc([C@@H]2CC=C(C(=O)O)[C@H](c3cccc(Cl)c3)N2S(=O)(=O)c2ccc(Cl)cc2)cc1	.	62	.	.	/	.
Cc1cccc(N(C)S(=O)(=O)c2cccc3nsnc23)c1	.	.	.	.	.	.
CN(C)c1ccc(/C=C/C(=O)c2cccnc2)cc1	68	.	.	49	.	.
COC(=O)c1cc2c(c3c4cc(OC)ccc4n(S(=O)(=O)c4ccc(F)cc4)c13)C(=O)N(C)C2	/	/	.	/	/	.
O=C(NCc1ccccc1)[C@@H]1CCCN1C(=O)[C@@H](NS(=O)(=O)c1ccc(F)cc1F)c1ccccc1	/	/	.	/	/	.
